Calls of active or inactive are those of the source.
Assays:
[1] = tested on: NCI-H146; experiment: Induction of apoptosis in human NCI-H146 cells xenografted in SCID mouse assessed as caspase 3 cleavage at 50 mg/kg, iv after 3 to 24 hrs by Western blot analysis; type: functional, organism-based; design: dose 50 mg/kg
Method in brief: (§1)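 SCID mice bearing H146 xenografts (100–200 mm3) received one i.v. dose, with a vehicle control group. Tumors harvested at 3, 6 and 24 h. PARP cleavage and caspase-3 cleavage assessed by Western blot.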

[2] = tested on: NCI-H146; experiment: Induction of apoptosis in human NCI-H146 cells xenografted in SCID mouse assessed as PARP cleavage at 50 mg/kg, iv after 3 to 6 hrs by Western blot analysis; type: functional, organism-based; design: dose 50 mg/kg; method in brief: as §1
[3] = tested on: NCI-H146; experiment: Induction of apoptosis in human NCI-H146 cells assessed as caspase 3 activation at 100 nM after 24 hrs by Western blot analysis; type: functional, cell-based
Method in brief: (§2)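 H146 cells treated for 24 hr, then lysed on ice for 20 min in RIPA buffer with PMSF and protease inhibitors. Cleared lysates normalized by protein assay and run on 4–20% SDS-PAGE, then blotted to PVDF. Probed with rabbit antibodies to PARP and caspase-3 (cleaved forms detected), GAPDH as loading control, with HRP chemiluminescence detection.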

[4] = tested on: NCI-H146; experiment: Induction of apoptosis in human NCI-H146 cells assessed as PARP cleavage at 100 nM after 24 hrs by Western blot analysis; type: functional, cell-based; method in brief: as §2
[5] = tested on: NCI-H146; experiment: Antitumor activity against human NCI-H146 cells xenografted in SCID mouse assessed as tumor regression at 50 mg/kg, iv administered 5 days per week for 2 weeks; type: functional, organism-based; design: dose 50 mg/kg
Method in brief: (§3)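 SCID mice bearing H146 xenografts randomized at 40–110 mm3 tumor volume (mean 70 mm3), 8 per group. Dosed intravenously, daily, 5 days a week for 2 weeks, with a vehicle control group. Tumor size and body weight measured 3 times weekly during dosing and twice weekly afterwards. Tumor volumes reported as mean ± SEM.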

[6] = tested on: NCI-H146; experiment: Antitumor activity against human NCI-H146 cells xenografted in SCID mouse assessed as tumor growth inhibition at 50 mg/kg, iv administered 5 days per week for 2 weeks; type: functional, organism-based; design: dose 50 mg/kg; method in brief: as §3
[7] = tested on: Mus musculus; experiment: Toxicity in SCID mouse assessed as body weight loss at 75 mg/kg, iv administered 5 days per week for 2 weeks relative to vehicle-treated control; type: organism-based; design: dose 75 mg/kg, route intravenous; conditions: in vivo
Method in brief: (§4)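 Tolerability tested in SCID mice given daily i.v. doses, 5 days a week for 2 weeks. Body weight loss tracked against a 10% threshold.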

[8] = tested on: Mus musculus; experiment: Toxicity in SCID mouse assessed as body weight loss at 50 mg/kg, iv administered 5 days per week for 2 weeks relative to vehicle-treated control; type: organism-based; design: dose 50 mg/kg, route intravenous; conditions: in vivo; method in brief: as §4
[9] = Toxicity in iv dosed SCID mouse administered 5 days per week for 2 weeks; type: organism-based; conditions: in vivo
[10] = tested on: NCI-H146; experiment: Induction of apoptosis in human NCI-H146 cells assessed as cell viability after 24 hrs by trypan blue exclusion assay; type: functional, cell-based
Method in brief: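 H146 cells exposed to a range of compound concentrations for 24 hr, then harvested and stained with trypan blue. Cells staining blue or looking morphologically unhealthy were scored as dead. At least 100 cells counted per sample.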

[11] = Cytotoxicity against human NCI-H146 cells assessed as growth inhibition after 4 days by WST-8 assay; type: functional, cell-based; conditions: NCI-H146, 96 h
[12] = tested on: NCI-H1417; experiment: Cytotoxicity against human H1417 cells assessed as growth inhibition after 4 days by WST-8 assay; type: functional, cell-based; conditions: NCI-H1417, 96 h
[13] = Inhibition of c-terminally truncated N-terminal 8xHis-tagged human Bcl-xL deletion mutant expressed in Escherichia coli BL21 (DE3) after 2 hrs by fluorescence polarization assay
[14] = target: T1, Apoptosis regulator Bcl-2 (Homo sapiens, UniProt P10415)
T1 sequence (P10415 whole entry): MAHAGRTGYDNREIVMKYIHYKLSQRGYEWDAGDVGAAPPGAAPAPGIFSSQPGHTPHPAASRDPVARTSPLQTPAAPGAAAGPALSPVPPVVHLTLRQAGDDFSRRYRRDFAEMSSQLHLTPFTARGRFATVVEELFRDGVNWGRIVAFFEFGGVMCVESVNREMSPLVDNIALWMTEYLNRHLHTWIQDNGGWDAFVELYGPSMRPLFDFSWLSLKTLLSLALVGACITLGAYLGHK

[15] = target: T1, Apoptosis regulator Bcl-2; experiment: Inhibition of N-terminal 6xHis-tagged human Bcl-2 expressed in Escherichia coli BL21 (DE3) after 2 hrs by fluorescence polarization assay
[16] = tested on: Mus musculus; experiment: Toxicity in SCID mouse assessed as body weight loss at 10 mg/kg, iv administered 5 days per week for 2 weeks relative to vehicle-treated control; type: organism-based; design: dose 10 mg/kg, route intravenous; conditions: in vivo; method in brief: as §4
[17] = tested on: Mus musculus; experiment: Toxicity in SCID mouse assessed as body weight loss at 25 mg/kg, iv administered 5 days per week for 2 weeks relative to vehicle-treated control; type: organism-based; design: dose 25 mg/kg, route intravenous; conditions: in vivo; method in brief: as §4
[18] = tested on: NCI-H146; experiment: Induction of apoptosis in human NCI-H146 cells assessed as cell viability at 10 nM after 24 hrs by trypan blue exclusion assay; type: functional; conditions: NCI-H146, 24 h, read-out: Activity
Method in brief: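 H146 small-cell lung cancer cells exposed to serial compound concentrations for 24 hr, then collected and stained with trypan blue. Blue-stained or morphologically unhealthy cells were scored as dead, with at least 100 cells counted per sample.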

SMILES | Activity [1] | Activity [2] | Activity [3] | Activity [4] | Activity [5] | TGI [6] | Activity [7] | Activity [8] | MTD at 2 weeks [9] | Activity [10] | IC50 [11] | IC50 [12] | IC50 [13] | Ki [14] | IC50 [15] | Activity [16] | Activity [17] | viability at 0.01 µM [18]
Cc1c(C(=O)O)c(-c2cccc(N3CCN(c4ccc(NS(=O)(=O)c5ccc(N[C@H](CCN6CCC(O)CC6)CSc6ccccc6)c(S(=O)(=O)C(F)(F)F)c5)cc4)CC3)c2)c(-c2ccc(Cl)cc2)n1C | Active | Active | Active | Active | inactive | Active | > 10% | < 10% | 50 mg/kg | Dose-dependent effect | 108 nM | 125 nM | 7 nM | 2.4 nM | 10.2 nM | – | – | –
Cc1c(C(=O)O)c(-c2cccc(N3CCN(c4ccc(NS(=O)(=O)c5ccc(N[C@H](CCN6CCC(O)CC6)CSc6ccccc6)c(S(=O)(=O)C(F)(F)F)c5)cc4)CC3)c2)c(-c2ccc(Cl)cc2)n1C(C)C | – | – | – | – | – | – | – | – | 10 mg/kg | Dose-dependent effect | 13 nM | 9 nM | 3.9 nM | 0.8 nM | 4 nM | < 10% | > 10% | > 50%
